Results reported in the M2OR odorant receptor database.
Where a chain is given by its changes, count along the chain named.

Columns and labels:
Settings in all cases: stereoisomer not certain
OR2C3 [1] = tested on: T1, OR2C3
T1 sequence (whole entry): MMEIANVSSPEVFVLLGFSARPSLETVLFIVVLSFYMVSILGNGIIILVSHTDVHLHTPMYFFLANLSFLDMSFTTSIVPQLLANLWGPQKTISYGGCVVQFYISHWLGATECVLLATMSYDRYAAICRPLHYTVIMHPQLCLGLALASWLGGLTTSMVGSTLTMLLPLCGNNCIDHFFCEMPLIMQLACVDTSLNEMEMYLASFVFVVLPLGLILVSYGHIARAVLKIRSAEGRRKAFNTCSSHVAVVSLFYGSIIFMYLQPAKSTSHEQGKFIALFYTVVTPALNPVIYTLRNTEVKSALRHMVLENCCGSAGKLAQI
How it was run: (§1)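 Transient luciferase assays in mammalian cell lines were common, though methods varied by source. The values come from published papers and their supplementary material, with extra details from the original authors when needed. Responsive refers to a measured signal the original authors judged statistically different from baseline, and non-responsive (inactive) to the remainder.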

OR2C3 [2] = tested on: T2, OR2C3; remark: listed apart in the source
T2 sequence (whole entry): T1 sequence (whole entry) with A20T, V289L
How it was run: as §1

OR2D2 (Homo sapiens) = target: T3, OR2D2 (Homo sapiens) (UniProt Q9H210)
T3 sequence (whole entry): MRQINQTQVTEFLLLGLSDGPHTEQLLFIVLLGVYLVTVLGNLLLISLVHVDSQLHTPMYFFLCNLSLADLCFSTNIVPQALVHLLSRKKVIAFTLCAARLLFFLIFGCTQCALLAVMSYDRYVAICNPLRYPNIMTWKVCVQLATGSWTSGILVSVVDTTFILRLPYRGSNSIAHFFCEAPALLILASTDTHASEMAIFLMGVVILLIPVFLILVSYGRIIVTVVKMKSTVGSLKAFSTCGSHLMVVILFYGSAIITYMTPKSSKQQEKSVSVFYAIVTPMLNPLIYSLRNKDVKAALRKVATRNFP
How it was run: as §1

OR2D2 S148P I163T M202T = tested on: T4, OR2D2 S148P I163T M202T
T4 sequence (whole entry): T3 sequence (whole entry) with S148P, I163T, M202T
How it was run: as §1

OR2D3 (Homo sapiens) = target: T5, OR2D3 (Homo sapiens) (UniProt Q8NGH3)
T5 sequence (whole entry): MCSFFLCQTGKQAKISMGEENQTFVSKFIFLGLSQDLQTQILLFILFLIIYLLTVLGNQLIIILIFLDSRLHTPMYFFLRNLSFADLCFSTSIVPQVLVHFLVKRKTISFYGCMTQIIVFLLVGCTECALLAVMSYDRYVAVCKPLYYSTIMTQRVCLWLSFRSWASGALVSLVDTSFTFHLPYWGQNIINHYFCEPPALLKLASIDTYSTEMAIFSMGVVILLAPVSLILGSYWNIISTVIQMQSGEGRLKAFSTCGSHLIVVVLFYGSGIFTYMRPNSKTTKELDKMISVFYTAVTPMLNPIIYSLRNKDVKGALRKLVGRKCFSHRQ
How it was run: as §1

OR2D3 R155W = tested on: T6, OR2D3 R155W
T6 sequence (whole entry): T5 sequence (whole entry) with R155W
How it was run: as §1

OR2F1 (Homo sapiens) = target: T7, OR2F1 (Homo sapiens) (UniProt Q13607)
T7 sequence (whole entry): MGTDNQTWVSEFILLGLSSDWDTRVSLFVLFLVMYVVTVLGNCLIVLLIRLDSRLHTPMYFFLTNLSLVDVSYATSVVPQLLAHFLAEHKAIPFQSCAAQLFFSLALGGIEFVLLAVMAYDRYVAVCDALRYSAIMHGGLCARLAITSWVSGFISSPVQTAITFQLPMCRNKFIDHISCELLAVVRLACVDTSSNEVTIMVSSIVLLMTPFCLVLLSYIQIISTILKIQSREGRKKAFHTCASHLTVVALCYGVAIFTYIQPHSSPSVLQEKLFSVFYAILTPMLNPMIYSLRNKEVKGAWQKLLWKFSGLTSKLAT
How it was run: as §1

OR2F2 (Homo sapiens) = target: T8, OR2F2 (Homo sapiens) (UniProt O95006)
T8 sequence (whole entry): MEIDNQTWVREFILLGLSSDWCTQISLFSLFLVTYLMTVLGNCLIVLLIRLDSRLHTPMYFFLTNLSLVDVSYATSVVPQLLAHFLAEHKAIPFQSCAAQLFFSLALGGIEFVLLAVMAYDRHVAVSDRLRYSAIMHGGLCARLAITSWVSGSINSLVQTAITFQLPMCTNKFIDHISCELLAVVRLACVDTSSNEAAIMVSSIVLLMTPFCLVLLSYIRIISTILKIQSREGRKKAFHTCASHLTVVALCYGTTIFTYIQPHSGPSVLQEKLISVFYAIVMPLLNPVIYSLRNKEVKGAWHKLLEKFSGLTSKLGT
How it was run: as §1

OR2G2 (Homo sapiens) = target: T9, OR2G2 (Homo sapiens) (UniProt Q8NGZ5)
T9 sequence (whole entry): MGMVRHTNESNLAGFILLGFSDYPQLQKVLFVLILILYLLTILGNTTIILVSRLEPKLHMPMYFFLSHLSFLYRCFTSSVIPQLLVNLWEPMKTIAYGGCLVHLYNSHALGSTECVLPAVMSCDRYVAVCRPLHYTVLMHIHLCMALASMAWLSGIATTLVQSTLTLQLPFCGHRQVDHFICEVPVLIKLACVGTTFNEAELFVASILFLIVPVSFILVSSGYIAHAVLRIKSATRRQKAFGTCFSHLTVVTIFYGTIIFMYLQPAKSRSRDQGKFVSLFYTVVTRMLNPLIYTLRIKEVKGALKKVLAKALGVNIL
How it was run: as §1

OR2G2 L167P R236G = tested on: T10, OR2G2 L167P R236G
T10 sequence (whole entry): T9 sequence (whole entry) with L167P, R236G
How it was run: as §1

OR2G3 (Homo sapiens) = target: T11, OR2G3 (Homo sapiens) (UniProt Q8NGZ4)
T11 sequence (whole entry): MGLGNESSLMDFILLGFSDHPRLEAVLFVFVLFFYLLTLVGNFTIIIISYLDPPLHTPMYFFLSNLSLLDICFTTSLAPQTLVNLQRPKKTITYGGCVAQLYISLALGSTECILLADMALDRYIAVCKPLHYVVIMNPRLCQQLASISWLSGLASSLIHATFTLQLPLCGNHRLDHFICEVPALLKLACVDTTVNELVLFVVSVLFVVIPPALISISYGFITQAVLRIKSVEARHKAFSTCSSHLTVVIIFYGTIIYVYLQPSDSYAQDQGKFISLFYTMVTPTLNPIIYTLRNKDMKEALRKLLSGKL
How it was run: as §1

OR2G3 I289V = tested on: T12, OR2G3 I289V
T12 sequence (whole entry): T11 sequence (whole entry) with I289V
How it was run: as §1

OR2G6 (Homo sapiens) = target: T13, OR2G6 (Homo sapiens) (UniProt Q5TZ20)
T13 sequence (whole entry): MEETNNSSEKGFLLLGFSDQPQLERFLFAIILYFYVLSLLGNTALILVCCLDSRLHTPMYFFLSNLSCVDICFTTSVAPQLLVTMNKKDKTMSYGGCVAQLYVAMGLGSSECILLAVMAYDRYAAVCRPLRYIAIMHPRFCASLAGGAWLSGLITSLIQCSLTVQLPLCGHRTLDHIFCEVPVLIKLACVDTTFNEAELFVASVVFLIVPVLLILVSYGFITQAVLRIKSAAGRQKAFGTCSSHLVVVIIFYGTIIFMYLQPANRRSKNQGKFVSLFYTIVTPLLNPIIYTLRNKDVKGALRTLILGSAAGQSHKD
How it was run: as §1

OR2H1 (Homo sapiens) = target: T14, OR2H1 (Homo sapiens) (UniProt Q9GZK4)
T14 sequence (whole entry): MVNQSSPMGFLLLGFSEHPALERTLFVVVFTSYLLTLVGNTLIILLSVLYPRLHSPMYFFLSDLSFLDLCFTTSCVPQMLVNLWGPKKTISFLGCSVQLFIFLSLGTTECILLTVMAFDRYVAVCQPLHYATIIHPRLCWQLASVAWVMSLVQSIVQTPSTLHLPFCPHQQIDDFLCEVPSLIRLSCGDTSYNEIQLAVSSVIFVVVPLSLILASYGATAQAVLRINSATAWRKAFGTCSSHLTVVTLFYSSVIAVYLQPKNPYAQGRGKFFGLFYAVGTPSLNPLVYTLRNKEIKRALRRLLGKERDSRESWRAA
How it was run: as §1

OR2H2 (Homo sapiens) = target: T15, OR2H2 (Homo sapiens) (UniProt O95918)
T15 sequence (whole entry): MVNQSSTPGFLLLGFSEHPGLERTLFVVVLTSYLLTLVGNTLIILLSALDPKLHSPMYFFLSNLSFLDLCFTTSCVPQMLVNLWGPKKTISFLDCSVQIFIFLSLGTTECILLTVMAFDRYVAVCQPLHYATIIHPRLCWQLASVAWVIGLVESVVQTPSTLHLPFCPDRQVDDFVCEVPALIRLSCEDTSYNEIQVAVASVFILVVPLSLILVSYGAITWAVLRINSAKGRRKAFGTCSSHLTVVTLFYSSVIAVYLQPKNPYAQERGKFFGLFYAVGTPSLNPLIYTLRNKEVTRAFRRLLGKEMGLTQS
How it was run: as §1

OR2C3 (Homo sapiens) = target: T16, OR2C3 (Homo sapiens) (UniProt Q8N628)
T16 sequence (whole entry): T1 sequence (whole entry) with A20T, S68P, V289L
How it was run: as §1

OR2C1 = tested on: T17, OR2C1
T17 sequence (whole entry): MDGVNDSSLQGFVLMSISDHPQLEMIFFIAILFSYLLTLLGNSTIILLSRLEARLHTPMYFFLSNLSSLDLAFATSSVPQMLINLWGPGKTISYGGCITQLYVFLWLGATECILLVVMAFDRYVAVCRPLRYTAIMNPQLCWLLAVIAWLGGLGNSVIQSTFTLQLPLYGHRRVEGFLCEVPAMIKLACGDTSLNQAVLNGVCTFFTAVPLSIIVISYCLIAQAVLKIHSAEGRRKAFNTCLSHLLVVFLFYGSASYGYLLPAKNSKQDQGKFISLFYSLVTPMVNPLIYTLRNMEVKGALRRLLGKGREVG
How it was run: as §1

OR2F1 = tested on: OR2F1
How it was run: as §1

Measured: odorant receptor agonist call;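 further: active if original authors judged signal statistically different from baseline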

Chain of OR2F1 (as listed by the source): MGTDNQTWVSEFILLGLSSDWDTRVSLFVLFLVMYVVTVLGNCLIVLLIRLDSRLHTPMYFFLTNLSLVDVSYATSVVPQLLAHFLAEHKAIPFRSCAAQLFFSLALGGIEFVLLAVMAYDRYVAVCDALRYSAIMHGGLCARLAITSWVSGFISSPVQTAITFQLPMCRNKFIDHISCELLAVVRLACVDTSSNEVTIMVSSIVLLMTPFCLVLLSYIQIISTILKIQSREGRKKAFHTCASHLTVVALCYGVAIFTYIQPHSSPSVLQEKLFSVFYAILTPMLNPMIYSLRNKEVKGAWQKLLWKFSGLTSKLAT

CC1=NC(C)C(C)S1 (stereo unspecified)
inactive: OR2C3 [1] | OR2C3 [2] | OR2D2 (Homo sapiens) | OR2D2 S148P I163T M202T | OR2D3 (Homo sapiens) | OR2D3 R155W | OR2F1 (Homo sapiens) | OR2F2 (Homo sapiens) | OR2G2 (Homo sapiens) | OR2G2 L167P R236G | OR2G3 (Homo sapiens) | OR2G3 I289V | OR2G6 (Homo sapiens) | OR2H1 (Homo sapiens) | OR2H2 (Homo sapiens)

CCCCCC(S)C(C)CO (stereo unspecified)
inactive: OR2C3 (Homo sapiens) | OR2D2 (Homo sapiens) | OR2D3 (Homo sapiens) | OR2F1 (Homo sapiens) | OR2F2 (Homo sapiens) | OR2G2 (Homo sapiens) | OR2G3 (Homo sapiens) | OR2G6 (Homo sapiens) | OR2H1 (Homo sapiens) | OR2H2 (Homo sapiens)

C=CC(C)(CCC=C(C)C)OC(C)=O (stereo unspecified)
inactive: OR2G2 (Homo sapiens)

CCCCC(S)C(C)CO (stereo unspecified)
inactive: OR2C3 (Homo sapiens) | OR2D2 (Homo sapiens) | OR2D3 (Homo sapiens) | OR2F1 (Homo sapiens) | OR2F2 (Homo sapiens) | OR2G2 (Homo sapiens) | OR2G3 (Homo sapiens) | OR2G6 (Homo sapiens) | OR2H1 (Homo sapiens) | OR2H2 (Homo sapiens)

CC(CC=O)c1ccc(C(C)(C)C)cc1 (stereo unspecified)
inactive: OR2G2 (Homo sapiens)

O=C([O-])C[SH2+]
inactive: OR2C1 | OR2F1

CCCCCC1C(=O)CCC1CC(=O)OC (stereo unspecified)
inactive: OR2G2 (Homo sapiens)

CCCC(S)CCOC(C)=O (stereo unspecified)
inactive: OR2C3 [1] | OR2C3 [2] | OR2D2 (Homo sapiens) | OR2D2 S148P I163T M202T | OR2D3 (Homo sapiens) | OR2D3 R155W | OR2F1 (Homo sapiens) | OR2F2 (Homo sapiens) | OR2G2 (Homo sapiens) | OR2G2 L167P R236G | OR2G3 (Homo sapiens) | OR2G3 I289V | OR2G6 (Homo sapiens) | OR2H1 (Homo sapiens) | OR2H2 (Homo sapiens)

CC1=C(O)C(=O)C(C)O1 (stereo unspecified)
inactive: OR2C3 [1] | OR2C3 [2] | OR2D2 (Homo sapiens) | OR2D2 S148P I163T M202T | OR2D3 (Homo sapiens) | OR2D3 R155W | OR2F1 (Homo sapiens) | OR2F2 (Homo sapiens) | OR2G2 (Homo sapiens) | OR2G2 L167P R236G | OR2G3 (Homo sapiens) | OR2G3 I289V | OR2G6 (Homo sapiens) | OR2H1 (Homo sapiens) | OR2H2 (Homo sapiens)

CCCCC1CCC(=O)O1 (stereo unspecified)
inactive: OR2G2 (Homo sapiens)

CCC1OC(=O)C(O)=C1C (stereo unspecified)
inactive: OR2C3 [1] | OR2C3 [2] | OR2D2 (Homo sapiens) | OR2D2 S148P I163T M202T | OR2D3 (Homo sapiens) | OR2D3 R155W | OR2F1 (Homo sapiens) | OR2F2 (Homo sapiens) | OR2G2 (Homo sapiens) | OR2G2 L167P R236G | OR2G3 (Homo sapiens) | OR2G3 I289V | OR2G6 (Homo sapiens) | OR2H1 (Homo sapiens) | OR2H2 (Homo sapiens)

CCC(S)C(C)CO (stereo unspecified)
inactive: OR2C3 (Homo sapiens) | OR2D2 (Homo sapiens) | OR2D3 (Homo sapiens) | OR2F1 (Homo sapiens) | OR2F2 (Homo sapiens) | OR2G2 (Homo sapiens) | OR2G3 (Homo sapiens) | OR2G6 (Homo sapiens) | OR2H1 (Homo sapiens) | OR2H2 (Homo sapiens)
